Assay outcomes (PubChem BioAssay)
ASAP1 GAP inh – blocks human ASAP1-stimulated Arf1 GTP hydrolysis. inhibition, % at 16.5 µM. 0.19% of 360,000 active. GDP FP detection; in the data active = inhibition above about 25%;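 note: 0% = vehicle with enzyme and substrate and 100% = no enzyme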
PAFAH2 inh – inhibitors of human PAFAH2; recombinant PAFAH2, FP-rhodamine activity probe, fluorescence polarization; inhibition, % at 3.39 µM; 0.99% of 340,000 active; AID 492956;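 active = inhibition above the mean over all tested compounds plus 3 SD, cut at about 30% in these data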;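 note: inhibitors block probe labeling of enzyme so polarization drops; 0% = enzyme with DMSO and 100% = wells lacking PAFAH2 protein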
pPAFAH inh – pPAFAH (human) enzyme inhibition; Q13093; recombinant pPAFAH, FP-rhodamine probe fluorescence polarization; inhibition, % at 3.39 µM; 1.5% of 330,000 active; AID 463082;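 active = inhibition above the mean inhibition across the screen plus 3 SD, cut at about 25% in these data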;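 note: inhibitors block binding of the rhodamine activity-based probe so polarization drops; 0% = enzyme with DMSO and 100% = wells lacking pPAFAH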
PAFAH1B3 inh – PAFAH1B3 (human) inhibition; AID 492972; Q15102; 0.28% of 340,000 active; recombinant PAFAH1B3, FP-rhodamine probe, fluorescence polarization; inhibition, % at 3.39 µM;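 active = inhibition above the screen-wide average of all tested compounds plus 3 SD, cut at about 25% in these data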;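 note: 0% = enzyme with DMSO only and 100% = wells lacking PAFAH1B3 protein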
ARFGAP1 inh – inhibits rat ARF GTPase activating protein 1; 0.26% of 360,000 active; Q62848; inhibition, % at 16.5 µM; Arfgap1-stimulated ARF1 GTP hydrolysis, GDP FP detection;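 active = inhibition above a per-plate limit, mean inhibition of low control wells plus 3 SD, cut at about 25% in these data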;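 note: 0% = DMSO wells with enzyme and 100% = wells lacking Arfgap1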
Target sequence (Q62848 1-136 limits assumed): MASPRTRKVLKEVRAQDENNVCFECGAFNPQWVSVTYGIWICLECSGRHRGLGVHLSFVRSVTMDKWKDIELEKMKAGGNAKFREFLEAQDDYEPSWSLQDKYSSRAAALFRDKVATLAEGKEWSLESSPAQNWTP
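Replicates: Single well per compound | Assay system: Truncated rat Arfgap1 GAP domain | Control set: No-Arfgap1 wells (100%) versus DMSO full-reaction wells (0%) | Times: Enzyme reaction 120 min at 25 °C after 20 min preincubation | Reagent: Human ARF1(Δ1-17)-GTP substrate | Measured by: Tracer-displacement fluorescence polarization with EDTA stop, 620/688 nm | Measure: Percent inhibition of Arfgap1-stimulated GTP hydrolysis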
PAFAH1B2 inh – blocks human PAF acetylhydrolase 1b catalytic subunit 2; P68402; recombinant PAFAH1B2, FP-rhodamine activity probe, fluorescence polarization; inhibition, % at 3.39 µM; 1.2% of 340,000 active;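 active = inhibition above the mean of all tested compounds plus 3 SD, cut at about 24% in these data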;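 note: 0% = enzyme with DMSO and 100% = wells lacking PAFAH1B2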
Target sequence (P68402 whole entry, looked up): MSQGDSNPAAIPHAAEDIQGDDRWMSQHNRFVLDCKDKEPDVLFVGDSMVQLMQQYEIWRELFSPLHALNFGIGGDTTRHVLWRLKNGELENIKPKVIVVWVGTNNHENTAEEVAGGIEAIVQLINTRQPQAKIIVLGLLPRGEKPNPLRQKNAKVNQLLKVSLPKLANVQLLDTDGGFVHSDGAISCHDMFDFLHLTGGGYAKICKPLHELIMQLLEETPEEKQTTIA
* hit, by the source's call; nt = no result given. In the library only some 2.8% were active in any assay of this set; here they are far more common.

SMILES	ASAP1 GAP inh	PAFAH2 inh	pPAFAH inh	PAFAH1B3 inh	ARFGAP1 inh	PAFAH1B2 inh
O=C(COC(=O)c1ccc(Cl)c(S(=O)(=O)N2CCCCC2)c1)NCCc1ccccc1	-1.6	9.4	nt	13.5	11.6	5.9
COc1ccccc1/C=N/NC(=O)c1ccc(Br)cc1	-17.6	-8.5	6.1	-3.3	-2.5	-2.4
Cc1nn(C2CCS(=O)(=O)C2)c2nc(C3CC3)cc(C(=O)Nc3cccc(C#N)c3)c12 (stereo unspecified)	-14.3	-0.4	nt	3.9	4.5	-0.7
CCOC(=O)N1CCN(C(=O)c2ccc3c(=O)n(CCC4=CCCCC4)c(=S)[nH]c3c2)CC1	4.8	8.7	5.5	3.2	-8.7	24.8*
COC(=O)C1=C(CSc2nc3c(cc2C#N)CN(C)CC3)OC(N)=C(C#N)C1c1ccc(F)cc1 (stereo unspecified)	-0.3	12.9	26.1*	15.8	2.8	9.9
O=c1c2ccccc2[nH]c2ccc(O)cc12	3.2	17.8	28.7*	13.8	-2.2	9.7
COc1ccc(-n2c(C)cc(C(=O)Cn3nc(C(=O)O)c4ccccc4c3=O)c2C)cc1	7.0	-3.3	-0.9	6.4	6.5	6.7
COC(=O)CSc1nc2c(cnn2-c2ccc(Cl)cc2)c(=O)[nH]1	-3.9	-0.6	1.5	1.5	-0.6	24.1
COc1ccc(S(=O)(=O)N(C)C[C@H]2Oc3ccc(NS(=O)(=O)c4ccc(F)cc4)cc3C(=O)N([C@H](C)CO)C[C@@H]2C)cc1	2.4	-0.5	13.5	4.2	14.5	24.5*
CCc1cccc(NS(=O)(=O)c2ccc3c(c2)N(C)CCO3)c1	1.1	6.8	29.9*	2.2	-1.9	5.0
O=C(O)CCCC(=O)Nc1ccc(Br)cc1C(=O)O	-7.4	-5.1	-3.1	8.4	-6.8	27.2*
Cc1nc2nc(SCC(=O)NCCCN3CCCC3)nn2c(C)c1Cc1ccccc1Cl	-6.7	-0.2	2.5	3.5	-1.2	-3.0
O=[N+]([O-])c1ccc(NC(=S)N2CCc3ccccc32)cc1	18.0	-5.6	nt	-6.2	10.2	4.9
O=C(O)Cc1nc2nc3c(c(=O)n2[nH]1)CCCC3	-3.2	-3.1	-2.9	1.1	8.7	1.1
Oc1c(/C=N/Nc2cccc3cccnc23)ccc2ccccc12	15.4	-17.5	29.9*	2.6	9.1	3.3
Cc1cc(NCCN2CCOCC2)n2nc(C)c(-c3ccccc3)c2n1	-4.5	-7.6	2.9	3.5	-3.0	-3.6
O=C(/C=C/c1ccccc1)NCCSc1ccc(Cl)cc1	10.8	2.2	1.7	3.9	4.5	28.8*
CCOc1ccccc1C(=O)NCC(=O)NCC(C)(C)N1CCOCC1	7.1	-2.8	-0.6	3.4	-0.9	-0.6
CC(NC(=O)C12CC3CC(CC(C3)C1)C2)c1ccc(F)cc1 (stereo unspecified)	-8.2	-2.7	2.3	6.3	-3.7	19.8
O=C(N/N=C/c1ccc([N+](=O)[O-])cc1)c1ccccc1OCc1ccccc1	-12.4	-2.4	1.4	4.3	3.4	-0.5
C/C(=N\Nc1ccc(C(=O)O)cc1)c1ccc2c(c1)Nc1ccccc1S2	-0.6	24.9	33.6*	25.6*	-6.7	8.2
COc1ccc(CSc2n[nH]c(=O)[nH]c2=O)cc1	-6.9	nt	nt	nt	2.6	nt
CC1CCN(S(=O)(=O)c2ccc3[nH]c(=O)c(=O)[nH]c3c2)CC1	-5.2	-8.2	2.5	3.3	10.5	60.3*
CCOc1ccccc1C(=O)NCC(=O)NCCSc1ccc(Br)cc1	-1.8	-4.1	nt	3.7	-3.5	27.8*
COc1ccc(C(O)c2nc(/C=C/c3ccc(C(F)(F)F)cc3)cs2)cc1 (stereo unspecified)	8.1	nt	nt	nt	4.5	nt
